One block for each compound: values may come before it. *1 amine or outer side, *2 acyl side, *3 side chain or, on linkers, in order; H or OH if unused. Where a SMILES comes first, the peptide text is derived from it. Bridges are numbered along the chain shown (N, C = ends). [ ]: non-standard residue; d: D form. The star is where a group is joined. Staurosporine = CO[C@@H]1[C@H](N(C)*)C[C@H]2O[C@]1(C)n1c3ccccc3c3c4c(c5c6ccccc6n2c5c31)C(=O)NC4; Suc = O=C(CCC(=O)[*:2])[*:1]; Dap = NC[C@H](N)C(=O)O; βAla = NCCC(=O)O
How the values were obtained:
[1] = molecular target: T1, Activin receptor type-1B (Homo sapiens) (UniProt P36896); experiment: Binding affinity to human ACVR1B at 500 nM by cell-based competition binding assay relative to control in presence of DTT
T1 sequence (whole entry): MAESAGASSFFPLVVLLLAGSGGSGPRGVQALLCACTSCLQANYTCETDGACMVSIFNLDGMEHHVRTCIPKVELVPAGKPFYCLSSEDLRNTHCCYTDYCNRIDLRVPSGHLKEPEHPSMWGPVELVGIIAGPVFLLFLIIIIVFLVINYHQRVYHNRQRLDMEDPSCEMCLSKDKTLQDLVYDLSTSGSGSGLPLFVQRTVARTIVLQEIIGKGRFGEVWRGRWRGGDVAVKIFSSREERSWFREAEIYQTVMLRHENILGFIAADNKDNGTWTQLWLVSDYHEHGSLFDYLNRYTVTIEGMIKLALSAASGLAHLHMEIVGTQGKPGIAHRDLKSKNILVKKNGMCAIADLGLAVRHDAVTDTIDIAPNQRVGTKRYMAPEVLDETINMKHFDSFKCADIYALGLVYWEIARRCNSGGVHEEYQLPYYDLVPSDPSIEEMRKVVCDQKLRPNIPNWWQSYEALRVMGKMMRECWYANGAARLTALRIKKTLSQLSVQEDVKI
How it was run: (§1)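 Kinase binding profiling ran on a commercial (Ambit) competitive binding screen against a panel of 90 kinases. The screen used reducing conditions with 7.5 mM DTT. To withstand the DTT, the bivalent ligand was tested as its amide isostere, with the disulfide replaced. A staurosporine derivative carrying a 3 β-alanine linker was run as the reference compound.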

[2] = molecular target: Ribosomal protein S6 kinase alpha-3 (Homo sapiens) (UniProt P51812); experiment: Binding affinity to human RPS6KA3 kinase domain 1 at 500 nM by cell-based competition binding assay relative to control in presence of DTT
[3] = molecular target: High affinity nerve growth factor receptor (Homo sapiens) (UniProt P04629); experiment: Binding affinity to human TRKA at 500 nM by cell-based competition binding assay relative to control in presence of DTT
[4] = molecular target: T2, Serine/threonine-protein kinase PLK4 (Homo sapiens) (UniProt O00444); experiment: Binding affinity to human PLK4 at 200 nM by cell-based competition binding assay relative to control in presence of DTT
T2 sequence (whole entry): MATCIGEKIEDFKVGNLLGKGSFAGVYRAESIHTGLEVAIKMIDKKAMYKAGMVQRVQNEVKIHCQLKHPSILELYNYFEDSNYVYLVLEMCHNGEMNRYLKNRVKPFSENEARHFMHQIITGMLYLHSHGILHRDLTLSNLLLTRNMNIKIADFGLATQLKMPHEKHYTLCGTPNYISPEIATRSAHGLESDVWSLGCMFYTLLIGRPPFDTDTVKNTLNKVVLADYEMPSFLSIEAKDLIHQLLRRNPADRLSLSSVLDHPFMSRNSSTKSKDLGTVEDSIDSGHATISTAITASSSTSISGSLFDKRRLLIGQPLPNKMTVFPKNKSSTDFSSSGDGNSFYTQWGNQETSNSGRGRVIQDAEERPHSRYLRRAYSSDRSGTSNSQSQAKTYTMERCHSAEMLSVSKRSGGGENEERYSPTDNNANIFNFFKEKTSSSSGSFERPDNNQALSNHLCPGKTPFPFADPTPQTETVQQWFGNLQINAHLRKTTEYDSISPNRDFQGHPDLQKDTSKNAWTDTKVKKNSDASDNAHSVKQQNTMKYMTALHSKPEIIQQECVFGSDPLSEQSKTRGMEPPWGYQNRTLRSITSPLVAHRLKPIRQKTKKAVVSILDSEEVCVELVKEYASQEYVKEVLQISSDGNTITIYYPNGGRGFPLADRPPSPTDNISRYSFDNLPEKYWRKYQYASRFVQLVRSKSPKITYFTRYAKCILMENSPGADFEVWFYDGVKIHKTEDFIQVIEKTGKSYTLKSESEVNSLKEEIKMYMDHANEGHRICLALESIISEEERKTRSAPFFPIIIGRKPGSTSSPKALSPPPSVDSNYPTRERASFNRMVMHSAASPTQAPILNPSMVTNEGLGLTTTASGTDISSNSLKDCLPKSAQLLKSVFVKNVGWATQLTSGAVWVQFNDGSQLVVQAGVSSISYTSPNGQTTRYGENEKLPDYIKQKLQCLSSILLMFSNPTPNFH

[5] = molecular target: Aurora kinase B (Homo sapiens) (UniProt Q96GD4); experiment: Binding affinity to human aurora kinase B at 200 nM by cell-based competition binding assay relative to control in presence of DTT
[6] = test system: Tyrosine-protein kinase ABL1 (Homo sapiens), P00519 [E255K]; experiment: Binding affinity to human ABL1 E255K mutant at 50 nM by cell-based competition binding assay relative to control in presence of DTT; how it was run: as §1
[7] = molecular target: Angiopoietin-1 receptor (Homo sapiens) (UniProt Q02763); experiment: Binding affinity to human TIE2 at 50 nM by cell-based competition binding assay relative to control in presence of DTT
[8] = molecular target: MAP kinase-interacting serine/threonine-protein kinase 1 (Homo sapiens) (UniProt Q9BUB5); experiment: Binding affinity to human MKNK1 at 50 nM by cell-based competition binding assay relative to control in presence of DTT
[9] = molecular target: Phosphatidylinositol 4,5-bisphosphate 3-kinase catalytic subunit gamma isoform (Homo sapiens) (UniProt P48736); experiment: Binding affinity to human PIK3Cgamma at 50 nM by cell-based competition binding assay relative to control in presence of DTT
[10] = molecular target: T3, NUAK family SNF1-like kinase 2 (Homo sapiens) (UniProt Q9H093); experiment: Binding affinity to human SNARK at 50 nM by cell-based competition binding assay relative to control in presence of DTT
T3 sequence (whole entry): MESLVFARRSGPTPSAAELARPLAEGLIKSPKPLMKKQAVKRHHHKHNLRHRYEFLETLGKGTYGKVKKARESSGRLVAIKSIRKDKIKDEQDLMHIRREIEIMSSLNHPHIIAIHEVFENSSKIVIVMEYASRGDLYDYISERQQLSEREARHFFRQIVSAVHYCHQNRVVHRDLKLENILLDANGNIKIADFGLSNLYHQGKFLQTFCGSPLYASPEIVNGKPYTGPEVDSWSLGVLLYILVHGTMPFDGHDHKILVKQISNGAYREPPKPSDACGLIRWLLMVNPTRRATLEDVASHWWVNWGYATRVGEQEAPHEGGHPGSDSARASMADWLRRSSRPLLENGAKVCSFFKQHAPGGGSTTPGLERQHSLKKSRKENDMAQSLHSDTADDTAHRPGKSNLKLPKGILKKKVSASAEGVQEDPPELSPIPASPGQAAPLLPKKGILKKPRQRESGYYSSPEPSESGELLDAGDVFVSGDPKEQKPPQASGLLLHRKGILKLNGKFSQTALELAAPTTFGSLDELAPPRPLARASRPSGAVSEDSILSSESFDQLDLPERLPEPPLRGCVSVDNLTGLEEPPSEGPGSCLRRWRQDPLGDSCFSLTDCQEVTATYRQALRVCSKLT

Sequence of High affinity nerve growth factor receptor (Homo sapiens) (P04629 33-796 limits assumed): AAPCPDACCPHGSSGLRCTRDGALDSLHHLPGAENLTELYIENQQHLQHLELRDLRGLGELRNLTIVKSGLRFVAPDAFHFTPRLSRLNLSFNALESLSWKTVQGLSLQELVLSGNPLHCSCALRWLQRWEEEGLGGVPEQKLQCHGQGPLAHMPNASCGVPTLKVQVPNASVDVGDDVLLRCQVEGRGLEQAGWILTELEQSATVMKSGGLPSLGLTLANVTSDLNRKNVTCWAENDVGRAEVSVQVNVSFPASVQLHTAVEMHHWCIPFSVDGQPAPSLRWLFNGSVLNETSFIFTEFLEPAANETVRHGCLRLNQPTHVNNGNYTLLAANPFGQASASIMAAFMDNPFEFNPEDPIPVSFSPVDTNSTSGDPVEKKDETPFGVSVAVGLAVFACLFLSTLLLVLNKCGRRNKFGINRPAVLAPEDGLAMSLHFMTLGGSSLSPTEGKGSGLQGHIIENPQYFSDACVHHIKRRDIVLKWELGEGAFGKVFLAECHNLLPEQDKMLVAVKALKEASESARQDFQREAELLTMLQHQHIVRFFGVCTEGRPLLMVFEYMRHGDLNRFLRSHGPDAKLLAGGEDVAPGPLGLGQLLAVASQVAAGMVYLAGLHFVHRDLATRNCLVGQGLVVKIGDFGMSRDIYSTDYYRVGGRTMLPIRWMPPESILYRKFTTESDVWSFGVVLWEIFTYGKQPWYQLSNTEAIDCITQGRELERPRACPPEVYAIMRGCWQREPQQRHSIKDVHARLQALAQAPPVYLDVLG
Sequence of Angiopoietin-1 receptor (Homo sapiens) (Q02763 whole entry): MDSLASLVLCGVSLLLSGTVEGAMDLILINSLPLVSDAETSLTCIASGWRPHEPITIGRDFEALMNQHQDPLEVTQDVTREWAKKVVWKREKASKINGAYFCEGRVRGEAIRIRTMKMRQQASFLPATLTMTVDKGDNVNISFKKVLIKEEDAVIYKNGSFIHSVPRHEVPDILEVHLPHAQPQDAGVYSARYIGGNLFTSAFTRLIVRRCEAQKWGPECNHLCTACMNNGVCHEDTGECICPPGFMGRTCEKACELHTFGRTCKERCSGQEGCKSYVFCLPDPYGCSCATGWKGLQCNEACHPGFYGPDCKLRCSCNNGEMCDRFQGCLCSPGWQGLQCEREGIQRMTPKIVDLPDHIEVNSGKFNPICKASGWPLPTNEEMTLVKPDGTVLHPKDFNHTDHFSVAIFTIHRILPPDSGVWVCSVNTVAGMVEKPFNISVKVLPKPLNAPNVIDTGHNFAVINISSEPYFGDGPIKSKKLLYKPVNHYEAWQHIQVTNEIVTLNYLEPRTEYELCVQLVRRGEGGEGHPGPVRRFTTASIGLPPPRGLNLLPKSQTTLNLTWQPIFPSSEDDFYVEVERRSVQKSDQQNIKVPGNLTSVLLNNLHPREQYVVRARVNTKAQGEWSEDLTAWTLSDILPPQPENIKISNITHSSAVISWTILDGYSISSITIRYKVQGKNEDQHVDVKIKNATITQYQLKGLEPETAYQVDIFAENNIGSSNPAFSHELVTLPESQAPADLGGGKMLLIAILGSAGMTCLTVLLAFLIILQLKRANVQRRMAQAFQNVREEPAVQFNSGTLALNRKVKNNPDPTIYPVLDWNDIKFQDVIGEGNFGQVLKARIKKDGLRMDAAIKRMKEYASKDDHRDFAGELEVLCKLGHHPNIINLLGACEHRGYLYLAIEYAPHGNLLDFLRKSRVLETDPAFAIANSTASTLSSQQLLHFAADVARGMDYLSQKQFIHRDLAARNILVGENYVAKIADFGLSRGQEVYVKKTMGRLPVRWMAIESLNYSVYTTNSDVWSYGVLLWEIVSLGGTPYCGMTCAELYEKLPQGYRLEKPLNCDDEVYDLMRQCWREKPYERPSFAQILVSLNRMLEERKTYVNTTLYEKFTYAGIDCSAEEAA
Sequence of Tyrosine-protein kinase ABL1 (Homo sapiens), P00519 [E255K] (P00519 whole entry E255K): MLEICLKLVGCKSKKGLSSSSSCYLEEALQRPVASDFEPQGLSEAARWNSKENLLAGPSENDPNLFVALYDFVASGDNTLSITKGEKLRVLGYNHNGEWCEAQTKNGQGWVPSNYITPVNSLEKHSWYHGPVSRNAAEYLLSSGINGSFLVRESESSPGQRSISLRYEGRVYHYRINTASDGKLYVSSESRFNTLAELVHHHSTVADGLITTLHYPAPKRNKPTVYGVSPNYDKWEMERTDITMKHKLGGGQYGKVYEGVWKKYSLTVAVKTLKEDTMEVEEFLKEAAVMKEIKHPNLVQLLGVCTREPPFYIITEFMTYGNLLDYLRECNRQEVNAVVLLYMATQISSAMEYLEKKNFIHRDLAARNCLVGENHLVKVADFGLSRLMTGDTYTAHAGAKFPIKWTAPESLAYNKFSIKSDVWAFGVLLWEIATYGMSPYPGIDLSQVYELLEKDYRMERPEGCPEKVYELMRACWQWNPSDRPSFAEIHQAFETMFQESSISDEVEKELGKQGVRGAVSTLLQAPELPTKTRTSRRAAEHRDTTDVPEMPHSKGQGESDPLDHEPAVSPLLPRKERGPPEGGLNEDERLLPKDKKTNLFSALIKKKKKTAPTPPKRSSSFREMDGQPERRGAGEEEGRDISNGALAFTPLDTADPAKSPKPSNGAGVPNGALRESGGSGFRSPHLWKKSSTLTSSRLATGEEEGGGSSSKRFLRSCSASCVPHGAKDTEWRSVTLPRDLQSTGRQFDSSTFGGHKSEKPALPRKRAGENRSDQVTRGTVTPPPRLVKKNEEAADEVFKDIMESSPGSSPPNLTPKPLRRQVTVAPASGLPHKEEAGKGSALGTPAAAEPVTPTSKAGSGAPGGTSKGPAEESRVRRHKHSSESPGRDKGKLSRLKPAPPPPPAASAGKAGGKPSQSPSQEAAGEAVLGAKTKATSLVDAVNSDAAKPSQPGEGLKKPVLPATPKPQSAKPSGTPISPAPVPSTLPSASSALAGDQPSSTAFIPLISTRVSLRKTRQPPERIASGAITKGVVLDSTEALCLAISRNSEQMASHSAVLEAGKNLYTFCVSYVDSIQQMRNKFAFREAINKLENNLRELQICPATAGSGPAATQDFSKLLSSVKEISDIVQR
Sequence of Ribosomal protein S6 kinase alpha-3 (Homo sapiens) (P51812 whole entry, the tested form may be a part): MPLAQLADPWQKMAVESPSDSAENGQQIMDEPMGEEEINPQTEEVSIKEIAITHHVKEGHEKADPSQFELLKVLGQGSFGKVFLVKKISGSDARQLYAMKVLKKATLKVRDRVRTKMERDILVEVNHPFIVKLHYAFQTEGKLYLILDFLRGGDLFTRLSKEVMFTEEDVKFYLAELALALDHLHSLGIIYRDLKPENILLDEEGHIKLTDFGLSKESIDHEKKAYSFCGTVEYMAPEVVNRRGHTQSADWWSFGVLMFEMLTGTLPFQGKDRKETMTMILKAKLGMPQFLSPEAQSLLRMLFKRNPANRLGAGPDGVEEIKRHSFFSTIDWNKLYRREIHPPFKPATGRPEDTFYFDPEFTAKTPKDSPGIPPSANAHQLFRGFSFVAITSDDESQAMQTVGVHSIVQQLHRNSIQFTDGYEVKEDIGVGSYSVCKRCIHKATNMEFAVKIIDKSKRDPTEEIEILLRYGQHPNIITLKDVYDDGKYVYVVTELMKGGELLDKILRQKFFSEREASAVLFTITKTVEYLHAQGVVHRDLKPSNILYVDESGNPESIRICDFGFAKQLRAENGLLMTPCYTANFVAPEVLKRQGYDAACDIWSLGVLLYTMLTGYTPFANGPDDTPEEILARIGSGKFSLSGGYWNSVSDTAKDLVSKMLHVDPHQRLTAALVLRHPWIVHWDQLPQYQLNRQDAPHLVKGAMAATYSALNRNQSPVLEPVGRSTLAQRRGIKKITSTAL
Sequence of MAP kinase-interacting serine/threonine-protein kinase 1 (Homo sapiens) (Q9BUB5 whole entry, looked up, canonical isoform): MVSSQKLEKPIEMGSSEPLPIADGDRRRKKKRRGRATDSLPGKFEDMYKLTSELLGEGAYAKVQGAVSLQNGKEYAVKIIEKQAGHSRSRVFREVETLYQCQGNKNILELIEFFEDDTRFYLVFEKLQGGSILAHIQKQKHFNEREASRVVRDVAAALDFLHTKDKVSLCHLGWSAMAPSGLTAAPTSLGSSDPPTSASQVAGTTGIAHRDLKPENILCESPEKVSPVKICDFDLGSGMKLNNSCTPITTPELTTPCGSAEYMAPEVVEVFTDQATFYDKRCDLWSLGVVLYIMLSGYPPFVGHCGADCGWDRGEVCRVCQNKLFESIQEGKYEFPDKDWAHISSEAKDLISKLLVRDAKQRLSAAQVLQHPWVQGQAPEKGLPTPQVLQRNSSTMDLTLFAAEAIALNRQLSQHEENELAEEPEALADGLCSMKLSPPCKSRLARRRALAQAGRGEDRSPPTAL
Sequence of Aurora kinase B (Homo sapiens) (Q96GD4 whole entry): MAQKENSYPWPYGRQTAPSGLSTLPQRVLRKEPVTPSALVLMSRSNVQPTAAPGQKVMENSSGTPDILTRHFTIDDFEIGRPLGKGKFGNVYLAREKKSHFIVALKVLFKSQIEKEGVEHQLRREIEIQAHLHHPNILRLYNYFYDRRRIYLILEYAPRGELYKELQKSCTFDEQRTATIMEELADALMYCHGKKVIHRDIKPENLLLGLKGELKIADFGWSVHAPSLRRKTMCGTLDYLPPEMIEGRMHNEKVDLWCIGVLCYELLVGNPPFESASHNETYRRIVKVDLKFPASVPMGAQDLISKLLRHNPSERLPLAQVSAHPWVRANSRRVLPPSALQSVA

- Activity [1]: 87%
- Activity [2]: 44%
- Activity [3]: 13%
SMILES: CO[C@@H]1[C@H](N(C)C(=O)CCC(=O)NCCC(=O)NCCC(=O)NCCC(N)=O)C[C@H]2O[C@]1(C)n1c3ccccc3c3c4c(c5c6ccccc6n2c5c31)C(=O)NC4

- Activity [4]: 4.9%
- Activity [5]: 5.8%
SMILES: CO[C@@H]1[C@H](N(C)C(=O)CCC(=O)NCCC(=O)NCCC(=O)NCCC(=O)NCCC(=O)NCCC(=O)NCCC(=O)NCCC(=O)N[C@H]2CSSC[C@@H](C(=O)NCC(N)=O)NC(=O)CNC(=O)[C@H](Cc3ccccc3)NC(=O)[C@H](C(C)C)NC(=O)[C@H](CCCNC(=N)N)NC(=O)[C@H](Cc3ccccc3)NC(=O)[C@H](C(C)C)NC2=O)C[C@H]2O[C@]1(C)n1c3ccccc3c3c4c(c5c6ccccc6n2c5c31)C(=O)NC4 ({Staurosporine-Suc-βAla-βAla-βAla-βAla-βAla-βAla-βAla}-CVFRVFGCG-NH2; disulfide 1-8)

- Activity [6]: 97%
- Activity [7]: 100%
- Activity [8]: 100%
- Activity [9]: 91%
- Activity [10]: 1.8%
SMILES: CO[C@@H]1[C@H](N(C)C(=O)CCC(=O)NCCC(=O)NCCC(=O)NCCC(=O)NCCC(=O)NCCC(=O)NCCC(=O)NCCC(=O)N[C@H]2CNC(=O)C[C@@H](C(N)=O)NC(=O)CNC(=O)[C@H](Cc3ccccc3)NC(=O)[C@H](C(C)C)NC(=O)[C@H](CCCNC(=N)N)NC(=O)[C@H](Cc3ccccc3)NC(=O)[C@H](C(C)C)NC2=O)C[C@H]2O[C@]1(C)n1c3ccccc3c3c4c(c5c6ccccc6n2c5c31)C(=O)NC4 ({Staurosporine-Suc-βAla-βAla-βAla-βAla-βAla-βAla-βAla}-[Dap]VFRVFGD-NH2; lactam 1-8)

From ChEMBL document CHEMBL1152541, “Staurosporine tethered peptide ligands that target cAMP-dependent protein kinase (PKA): optimization and selectivity profiling” (Bioorg Med Chem, 2009)
